Screens from PubChem.
A selection: hits, their analogues and other compounds. The true share with any hit is near 2.7%.
FGF22 binding: binders of human FGF22 protein, primary screen, FGF22 synaptogenesis inhibitor project, biophysical, thermal shift, single point. recombinant FGF22 thermal shift, SYPRO orange fluorescence; percent of sucrose octasulfate shift, DMSO zero. Fibroblast growth factor 22 (Homo sapiens), Q9HCT0. activity (Tm shift, normalised), % at 9.99 µM. 340,000 tested, 1.5% active. AID 651658, 2012;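 active = mean Tm shift, scaled 0 neutral to 100 positive control, at about 1.3% or above, every replicate too, limit read from the data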
Target sequence (Q9HCT0 whole entry, looked up): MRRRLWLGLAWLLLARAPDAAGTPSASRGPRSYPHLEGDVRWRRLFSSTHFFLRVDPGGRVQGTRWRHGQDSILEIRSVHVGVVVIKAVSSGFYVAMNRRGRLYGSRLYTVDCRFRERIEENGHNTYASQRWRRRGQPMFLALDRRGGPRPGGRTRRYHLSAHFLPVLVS
Env fusion inh: inhibitors of HIV-1 Env-driven cell-cell fusion, primary screen, HeLa-JRFL effector, CEM21 target cells, luciferase | 360,000 tested, 1.1% active | AID 651610, 2012 | inhibition, % at 12.3 µM;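 active = mean replicate inhibition score of at least 50 and every replicate individually at or above 50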
E-selectin induc: E-selectin induction in HUVECs, primary screen, imaging, HUVEC, immunofluorescence imaging, single point; P16581; normalized: neutral wells 0, TNF-alpha wells 100; activation, % at 7.58 µM; 260,000 tested, 0.37% active; AID 686992, 2013;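 active = mean E-selectin-positive cell signal at least 10% of the positive control, reached in at least 60% of replicates, without over 20% cell loss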
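Assay system: HUVEC primary endothelial cells. Input: 3,000 HUVEC seeded per well. Doses: one compound dose added by pin transfer. Read-out basis: % PE-positive cells. Benchmarks: TNF-alpha high, DMSO low. Detection: immunofluorescence imaging. Buffer or medium: EGM-2, gelatin.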
S100A4 inh HTS: inhibitors of S100A4-myosin IIA peptide binding, primary screen, biochemical, fluorescence polarization, TAMRA-MyoIIA peptide | 360,000 tested, 0.14% active | inhibition, % at 10.7 µM | AID 652163, 2013;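 active = mean inhibition of at least 70% across replicates, with every replicate also reaching that level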
Target sequence (P26447 whole entry, looked up): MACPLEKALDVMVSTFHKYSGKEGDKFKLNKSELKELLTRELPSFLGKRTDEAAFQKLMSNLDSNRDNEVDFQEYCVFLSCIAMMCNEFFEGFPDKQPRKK
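incubation = readout 5 min after mixing, signal stable up to 60 min | system = S100A4 monomer protein | buffer or medium = HEPES pH 7.2 with CaCl2, KCl, NaCl, DTT, Triton | benchmarks = neutral control DMSO, positive control TFP | also added = fluorescent myosin IIA peptide, 5 nM | compound dosing = one concentration per compound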
F508del corr: F508del CFTR correction, initial screen, CFBE line, single point. CFBE cells, YFP halide quenching; stimulated with forskolin plus potentiator P3; % fluorescence drop versus neutral controls. activity (quench increase), % at 7.58 µM. 350,000 tested, 0.36% active;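 active = mean added fluorescence quench of at least 8% versus neutral control, with both replicates also reaching 8%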;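 note: cells transiently co-express mutant CFTR-F508del with the halide-sensitive YFP; corrector assay measuring rescue of mutant channel to the surface after 24 h compound exposure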
Of the large screens only hits and unclear results are named; the others gave an inactive call; [ ] = remark or other dose.

C=CC(=O)N1C/C(=C/c2ccc(Cl)cc2)C(=O)/C(=C\c2ccc(Cl)cc2)C1	Env fusion inh 102.4
CCC(CC)c1nnc(NC(=O)C2CCCO2)s1 (stereo not given)	FGF22 binding 43 (no result: E-selectin induc)
CC(C)(C)c1ccc(Cn2nnc3c(=O)[nH]c(C4CCN(C(=O)Cc5cccs5)CC4)nc32)cc1	Env fusion inh 72 (no result: FGF22 binding, E-selectin induc, S100A4 inh HTS, F508del corr)
COc1ccccc1NS(=O)(=O)c1ccc(C)c(C(=O)Nc2cc(C)on2)c1	F508del corr 8.8
CC(C)C[C@H]1CNC(=S)N1C[C@H]1CCCN1C[C@H](Cc1ccc(O)cc1)N1C[C@H](Cc2ccccc2)N(CC2CCCCC2)C1=S	Env fusion inh 112
CN=c1scc(-c2ccco2)n1/N=C/c1ccc(O)c(O)c1	none (no result: E-selectin induc)
O=C1N/C(=N\S(=O)(=O)Cc2ccccc2)S/C1=C/c1cccc([N+](=O)[O-])c1	none
O=C(COc1ncnc2sccc12)Nc1ccc(F)cc1F	FGF22 binding 44 (no result: E-selectin induc)
C[C@H]1CCCCO[C@H](CN(C)C(=O)Nc2cccc3ccccc23)[C@@H](C)CN([C@@H](C)CO)C(=O)c2cc(NC(=O)C3CCCCC3)ccc2O1	none
CC(C)NC(=O)Nc1ccc2c(c1)C(=O)N([C@H](C)CO)C[C@H](C)[C@H](CN(C)C(=O)CCCN(C)C)OCCCC[C@H](C)O2	none (no result: FGF22 binding, S100A4 inh HTS)
CCCCc1c(-c2ccccc2F)ncn1CCc1ccccc1OC	Env fusion inh 65
Cc1cccc[n+]1CCCCCCCCCC[n+]1ccccc1C	none (no result: E-selectin induc)
COc1ccc(OC)c(N=Nc2c(O)c3ccccc3[nH]c2=O)c1	FGF22 binding 43.3
CC(C)NC(=O)Nc1cccc2c1O[C@@H](CN(C)Cc1ccc(C(F)(F)F)cc1)[C@@H](C)CN([C@H](C)CO)C2=O	E-selectin induc 53 (no result: Env fusion inh)
Cc1nc2c(-c3ccc(F)cc3)c(C)nn2c(C)c1CCC(=O)N1CCC(Cc2ccccc2)CC1	Env fusion inh 55
Cc1ccc(S(=O)(=O)Nc2ccc3c(c2)C(=O)N([C@@H](C)CO)C[C@H](C)[C@@H](CN(C)C(=O)Nc2ccc(C(F)(F)F)cc2)OCCCC[C@H](C)O3)cc1	Env fusion inh 69[16.7 µM]
COc1ccc(S(=O)(=O)Nc2ccc3c(c2)C(=O)N([C@H](C)CO)C[C@H](C)[C@@H](CN(C)S(=O)(=O)c2ccc(C)cc2)OCCCC[C@H](C)O3)cc1	none (no result: E-selectin induc)
C[C@@H]1CN([C@@H](C)CO)C(=O)c2c(c3ccccc3n2C)-c2ccccc2CO[C@H]1CN(C)S(=O)(=O)c1ccc(C#N)cc1	Env fusion inh 69
COc1ccc(-c2cn(CC[C@@H]3CC[C@H](NC(=O)CCN4CCCCC4)[C@@H](CO)O3)nn2)cc1	none
O=C(/C=C/c1c(Cl)nc2ccccn12)Nc1ccc(F)cc1	FGF22 binding 44 (no result: E-selectin induc)
COc1ccc(-c2nc3cc(C)c(Br)c(C)n3c2Cc2ccccc2)cc1OC	Env fusion inh 71
C[C@@H]1CN([C@H](C)CO)C(=O)c2cccc(NS(=O)(=O)c3ccccc3)c2O[C@@H]1CN(C)Cc1ccc(Cl)c(Cl)c1	Env fusion inh 81[16.7 µM] (no result: E-selectin induc)
O=S(=O)(NC1CC1)c1ccc(S(=O)(=O)N2CCCc3ccccc32)cc1	Env fusion inh 69 (no result: E-selectin induc, F508del corr)
C[C@@H]1CCCCO[C@@H](CN(C)S(=O)(=O)c2ccc(F)cc2)[C@H](C)CN([C@@H](C)CO)C(=O)c2cc(NC(=O)c3ccncc3)ccc2O1	none (no result: E-selectin induc)
Cc1nc2c(-c3ccc(F)cc3)c(C)nn2c(C)c1CCC(=O)Nc1ccccc1	Env fusion inh 63
O=C(NCC[C@H]1CC[C@@H](NC(=O)Nc2cc(F)ccc2F)[C@@H](CO)O1)Nc1ccc(F)cc1	none
O=S(=O)(NC(=S)NC1CCCCC1)c1cccs1	FGF22 binding 43
COCC(=O)Nc1ccc2c(c1)C(=O)N(C)[C@H]1CC[C@@H](CC(=O)NC3CCCC3)O[C@H]1CO2	none (no result: S100A4 inh HTS)
CO[C@H]1CN(C)C(=O)c2ccc(NS(=O)(=O)CC(F)(F)F)cc2OC[C@H](C)N(C(=O)c2ccc3c(c2)OCO3)C[C@@H]1C	none (no result: FGF22 binding)
COC(=O)c1c(NC(=O)c2ccc([N+](=O)[O-])o2)sc2c1CCN(C(C)C)C2	none
COC1=C(Nc2ccccc2OC)C(=O)c2ccccc2C1=O	none
C[C@@H](NC(=O)C[C@H]1C=C[C@H](NC(=O)C2CCC2)[C@H](CO)O1)c1ccccc1	none
CCOn1c(=O)c(-c2ccc(C)cc2)[n+]([O-])c2ccccc21	none (no result: E-selectin induc)
COc1cc2cc(C[C@H](C)O)oc(=O)c2cc1OC	none (no result: FGF22 binding, S100A4 inh HTS)
CC(C)Oc1ccc(C2C(C#N)=C(N)Oc3c2oc(CO)cc3=O)cc1 (stereo not given)	FGF22 binding 43.6 (no result: E-selectin induc)
O=C(/C=C/c1cccc([N+](=O)[O-])c1)Nc1cccc(NC(=O)c2ccco2)c1	none (no result: Env fusion inh, E-selectin induc)
